Experimental data published in ChEMBL document CHEMBL1125344, “(Pyridylcyanomethyl)piperazines as orally active PAF antagonists” (J Med Chem, 1992).

Legend:
[1] = target: Platelet-activating factor receptor (Mus musculus) (UniProt Q62035); experiment: Oral dose required to inhibit PAF-induced mortality (PAF-Antagonistic activity)in mice by 50%.; assay type: functional; conditions: Mus sp.
How it was run: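 Male Swiss mice, 22-26 g, in groups of 10. Compound or saline given po (20 mL/kg) 60 min before C18-PAF 100 µg/kg plus propranolol 1 mg/kg by tail vein. ID50 from percent inhibition of mortality versus controls.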

[2] = target: Platelet-activating factor receptor (Rattus norvegicus) (UniProt P46002); experiment: Dose required to inhibit PAF-induced hypotension (PAF-Antagonistic activity) in normotensive rats by 50%.; assay type: functional
Chain of Platelet-activating factor receptor (Rattus norvegicus) (P46002 whole entry): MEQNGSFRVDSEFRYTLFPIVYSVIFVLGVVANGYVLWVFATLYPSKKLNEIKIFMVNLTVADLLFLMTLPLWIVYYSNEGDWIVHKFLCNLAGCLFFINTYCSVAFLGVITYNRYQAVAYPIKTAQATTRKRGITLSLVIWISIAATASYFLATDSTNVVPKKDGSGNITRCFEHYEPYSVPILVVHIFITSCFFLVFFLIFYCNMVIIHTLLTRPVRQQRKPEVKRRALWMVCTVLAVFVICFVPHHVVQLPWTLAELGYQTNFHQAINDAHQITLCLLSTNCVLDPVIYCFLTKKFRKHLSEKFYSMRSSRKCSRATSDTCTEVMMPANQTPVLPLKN
How it was run: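 Male Sprague-Dawley rats, 180-220 g, anesthetized with sodium pentobarbital ip. Carotid blood pressure recorded. Compound given iv in saline (1 mL/kg) via femoral vein 3 min before PAF 0.5 µg/kg iv; vehicle controls. ID50 by linear regression of one curve of at least four doses, each the mean % inhibition from two or more experiments.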

[3] = target: Platelet-activating factor receptor (Rattus norvegicus) (UniProt P46002); experiment: In vivo dose administered intravenously to inhibit PAF-induced hypotension (PAF-Antagonistic activity) in normotensive rats by 55%.; assay type: functional, organism-based

Chain of Platelet-activating factor receptor (Mus musculus) (Q62035 whole entry): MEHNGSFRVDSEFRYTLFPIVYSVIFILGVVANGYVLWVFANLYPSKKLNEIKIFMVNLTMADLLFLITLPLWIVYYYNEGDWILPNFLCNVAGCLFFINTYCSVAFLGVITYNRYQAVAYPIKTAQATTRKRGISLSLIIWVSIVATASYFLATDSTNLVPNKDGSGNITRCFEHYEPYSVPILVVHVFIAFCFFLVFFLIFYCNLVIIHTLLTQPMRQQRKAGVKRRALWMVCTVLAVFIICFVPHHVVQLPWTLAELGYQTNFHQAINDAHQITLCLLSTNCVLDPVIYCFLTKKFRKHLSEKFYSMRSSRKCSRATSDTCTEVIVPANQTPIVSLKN

| Structure (SMILES) | ID50 [1] | ID50 [2] | ID50 [3] |
| --- | --- | --- | --- |
| N#CC(c1ccncc1)N1CCN(C(=O)CNC(=O)C(c2ccccc2)c2ccccc2)CC1 (centres undefined) | > 20 mg/kg | 0.47 mg/kg | – |
| N#CC(c1cccnc1)N1CCN(C(=O)C=C(c2ccccc2)c2ccccc2)CC1 (centres undefined) | 50 mg/kg | 0.049 mg/kg | – |
| COc1cc(C(=O)N2CCN(C(=O)c3cccnc3)CC2)cc(OC)c1OC | > 100 mg/kg | > 5 mg/kg | – |
| CC(C(=O)N1CCN(C(C#N)c2cccnc2)CC1)c1ccccc1 (centres undefined) | > 50 mg/kg | 0.26 mg/kg | – |
| N#CC(c1cccnc1)N1CCN(C(=O)CNCCCc2ccccc2)CC1 (centres undefined) | 50 mg/kg | 1.3 mg/kg | – |
| COc1cc(C(=O)N2CCN(C(C#N)c3ccccn3)CC2)cc(OC)c1OC (centres undefined) | – | > 5 mg/kg | – |
| COc1cc(C(=O)N2CCN(C(C#N)c3cccnc3)CC2)cc(OC)c1OC (centres undefined) | > 100 mg/kg | 4.4 mg/kg | – |
| CC(C(=O)N1CCN(C(C#N)c2cccnc2)CC1)(c1ccccc1)c1ccccc1 (centres undefined) | > 30 mg/kg | 0.14 mg/kg | – |
| N#CC(c1cccnc1)N1CCN(C(=O)/C(=C/c2ccccc2)c2ccccc2)CC1 (centres undefined) | > 20 mg/kg | 0.17 mg/kg | – |
| N#CC(c1cccnc1)C1CCN(C(=O)C(c2ccccc2)c2ccccc2)CC1 (centres undefined) | 14 mg/kg | 0.023 mg/kg | – |
| N#CC(c1cccnc1)N1CCN(C(=S)C(c2ccccc2)c2ccccc2)CC1 (centres undefined) | > 50 mg/kg | 0.45 mg/kg | – |
| CC(c1ccccc1)N(C)CC(=O)N1CCN(C(C#N)c2cccnc2)CC1 (centres undefined) | > 50 mg/kg | 0.77 mg/kg | – |
| N#CC(c1cccnc1)N1CCN(C(=O)C(Cc2ccccc2)Cc2ccccc2)CC1 (centres undefined) | 100 mg/kg | 0.68 mg/kg | – |
| COc1cc(C(=O)N2CCN(Cc3cccnc3)CC2)cc(OC)c1OC | > 100 mg/kg | > 5 mg/kg | – |
| N#CC(c1cccc(Cl)c1)N1CCN(C(=O)CC(c2ccccc2)c2ccccc2)CC1 (centres undefined) | > 30 mg/kg | > 5 mg/kg | – |
| CC(C)(C)C(=O)N1CCN(C(C#N)c2cccnc2)CC1 (centres undefined) | – | > 5 mg/kg | – |
| N#CC(c1ccncc1)N1CCN(C(=O)CC(O)(c2ccccc2)c2ccccc2)CC1 (centres undefined) | 7.7 mg/kg | 0.061 mg/kg | – |
| Cn1cc(C(C#N)N2CCN(C(=O)CC(c3ccccc3)c3ccccc3)CC2)c2ccccc21 (centres undefined) | – | > 5 mg/kg | – |
| Cn1ccc(C(C#N)N2CCN(C(=O)CC(c3ccccc3)c3ccccc3)CC2)c1 (centres undefined) | – | 4.2 mg/kg | – |
| NC(=O)C(c1cccnc1)N1CCN(C(=O)C(c2ccccc2)c2ccccc2)CC1 (centres undefined) | – | > 5 mg/kg | – |

| Structure (SMILES) | ID50 [1] | ID50 [2] | ID50 [3] |
| --- | --- | --- | --- |
| CCCCC(=O)N1CCN(C(C#N)c2cccnc2)CC1 (centres undefined) | > 50 mg/kg | 4.3 mg/kg | – |
| CN(CC(=O)N1CCN(C(C#N)c2cccnc2)CC1)C(c1ccccc1)c1ccccc1 (centres undefined) | 4.6 mg/kg | 0.33 mg/kg | – |
| N#CC(c1cccnc1)N1CCN(C(=O)CN(Cc2ccccc2)c2ccccc2)CC1 (centres undefined) | > 30 mg/kg | 0.42 mg/kg | – |
| O=C(C(c1ccccc1)c1ccccc1)N1CCN(Cc2cccnc2)CC1 | – | 2.7 mg/kg | – |
| N#CC(c1cccnc1)N1CCN(C(=O)CNCCC(c2ccccc2)c2ccccc2)CC1 (centres undefined) | 14 mg/kg | 0.21 mg/kg | – |
| N#CC(c1cccnc1)N1CCN(C(=O)CCc2ccccc2)CC1 (centres undefined) | 44 mg/kg | 1.2 mg/kg | – |
| N#CC(c1cccnc1)N1CCN(C(=O)CNc2ccccc2)CC1 (centres undefined) | 28 mg/kg | 0.49 mg/kg | – |
| CC(c1cccnc1)N1CCN(C(=O)C(c2ccccc2)c2ccccc2)CC1 (centres undefined) | 100 mg/kg | 3.6 mg/kg | – |
| CCCCCCCC(=O)N1CCN(C(C#N)c2cccnc2)CC1 (centres undefined) | 100 mg/kg | 1.2 mg/kg | – |
| N#CC(c1cccnc1)N1CCN(C(=O)CC(c2ccccc2)c2ccccc2)CC1 (centres undefined) | 12 mg/kg | 0.013 mg/kg | – |
| N#CC(c1cccnc1)N1CCN(CCNC(=O)CC(c2ccccc2)c2ccccc2)CC1 (centres undefined) | – | 2.2 mg/kg | – |
| N#CC(c1cccnc1)N1CCN(C(=O)CNc2cccc3ccccc23)CC1 (centres undefined) | – | 2.5 mg/kg | – |
| COc1cc(C(=O)N2CCN(C(=O)c3cc(OC)c(OC)c(OC)c3)CC2)cc(OC)c1OC | > 100 mg/kg | 4.7 mg/kg | – |
| N#CC(c1cccnc1)N1CCC(OC(=O)CC(c2ccccc2)c2ccccc2)CC1 (centres undefined) | – | > 5 mg/kg | – |
| N#CC(c1cccnc1)N1CCN(C(=O)C(Cc2ccccc2)c2ccccc2)CC1 (centres undefined) | > 50 mg/kg | 0.12 mg/kg | – |
| N#CC(c1cccnc1)N1CCN(CCC(c2ccccc2)c2ccccc2)CC1 (centres undefined) | 15 mg/kg | 3.1 mg/kg | – |
| COc1cc(CCC(=O)N2CCN(C(C#N)c3cccnc3)CC2)cc(OC)c1OC (centres undefined) | 100 mg/kg | 2 mg/kg | – |
| N#CC(c1cccnc1)N1CCN(C(=O)C(CCc2ccccc2)c2ccccc2)CC1 (centres undefined) | – | 0.73 mg/kg | – |
| N#CC(c1ccncc1)N1CCN(C(=O)CCNC(c2ccccc2)c2ccccc2)CC1 (centres undefined) | 3.2 mg/kg | 0.037 mg/kg | – |
| N#CC(c1cccnc1)N1CCN(C(=O)c2ccc3ccccc3c2)CC1 (centres undefined) | – | – | 5 mg/kg |
